Bioassay records as filed in PubChem.
Rows were chosen to be rich in hits. Some 2.9% of all compounds tested hit in one or more screens of this group.
MEKK2 mut-MEK5: signal of MEK5 binding to mutant human MEKK2 PB1 domain | AID 1530 | percent response, % at 10 µM | bead flow cytometry, Alexa488-MEK5 binding to MEKK2 mutant | 0.35% of 290,000 active; in the data active = percent response above about 24%, passing the limit was not always enough
UBC13 polyUb: human UBC13 polyubiquitination inhibition. P61088. UBC13 polyubiquitin chain formation, TR-FRET. inhibition, % at 20 µM. 0.47% of 330,000 active. AID 485273; in the data active = inhibition above about 45%, passing the limit was not always enough
Target sequence (P61088 whole entry, looked up): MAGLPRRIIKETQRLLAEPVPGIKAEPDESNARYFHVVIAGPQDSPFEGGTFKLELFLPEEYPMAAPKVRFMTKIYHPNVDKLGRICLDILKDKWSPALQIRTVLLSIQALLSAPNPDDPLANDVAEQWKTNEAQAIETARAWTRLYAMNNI
MEKK2wt PB1 HTS: raises or lowers MEK5 binding to wildtype human MEKK2 PB1 domain | Q9Y2U5 | bead flow cytometry, Alexa488-MEK5 binding to MEKK2 WT; actives lie on both sides | binding response (% of control), % at 10 µM | 1.1% of 290,000 active | AID 1531; in the data active = binding response below about 67% or above about 130%
MEKK3 PB1 HTS: raises or lowers MEK5 binding to the human MEKK3 PB1 domain | Q99759 | bead-based flow cytometry, Alexa488-MEK5 binding to MEKK3; actives lie on both sides; 0 = blocked by unlabeled MEK5, 100 = vehicle | binding response (% of control), % at 10 µM | 1.4% of 290,000 active | AID 1529;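 active = binding response more than 3 SD above or below the average of its plate-row segment, actives on both sides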;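 also: Alexa488 bead fluorescence after subtracting the streptavidin-only scavenger bead signal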
Target sequence (Q99759 whole entry, looked up, the tested form may be a part): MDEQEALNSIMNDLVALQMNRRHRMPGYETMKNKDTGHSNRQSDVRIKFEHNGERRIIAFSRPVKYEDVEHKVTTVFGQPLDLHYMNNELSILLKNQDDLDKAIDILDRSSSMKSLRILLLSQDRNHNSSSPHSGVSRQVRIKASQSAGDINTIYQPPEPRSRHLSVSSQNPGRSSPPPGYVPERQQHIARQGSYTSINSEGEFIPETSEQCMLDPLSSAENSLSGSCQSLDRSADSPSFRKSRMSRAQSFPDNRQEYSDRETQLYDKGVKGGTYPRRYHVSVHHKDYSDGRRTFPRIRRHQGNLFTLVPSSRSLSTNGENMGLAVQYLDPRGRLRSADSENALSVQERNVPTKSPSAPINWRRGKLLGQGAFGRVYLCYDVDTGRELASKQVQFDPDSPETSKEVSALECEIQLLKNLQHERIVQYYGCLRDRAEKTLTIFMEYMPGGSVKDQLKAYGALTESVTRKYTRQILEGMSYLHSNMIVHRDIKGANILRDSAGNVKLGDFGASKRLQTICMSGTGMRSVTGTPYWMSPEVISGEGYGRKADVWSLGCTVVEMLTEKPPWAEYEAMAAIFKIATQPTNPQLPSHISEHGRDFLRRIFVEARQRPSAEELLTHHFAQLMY
Apaf1 inhib: inhibitors of human Apaf-1 apoptosome; reconstituted apoptosome caspase-3 activity, DEVD-Rh110 fluorescence; inhibition, % at 20 µM; 0.71% of 330,000 active; active = inhibition of at least 40% at 20 µM;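 also: plate controls were DMSO wells for no effect and DEVD-CHO caspase inhibitor wells for full effect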
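Material: reconstituted apoptosome with Apaf-1, cytochrome c, caspase-9, procaspase-3, dATP / Buffer or medium: pH 7.5 Hepes buffer with CHAPS, BSA, DTT / Also added: cytochrome c with DEVD-Rh110 / Schedule: compound with Apaf-1, dATP, procaspase-3 30 min, then 50 min reaction, room temperature / Technique: rhodamine 110 fluorescence at Ex 480/Em 540 nm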
MEKK2wt confirm: raises or lowers MEK5 binding to wildtype human MEKK2, retest; shares compounds with MEKK3 PB1 HTS; 2.4% of 5,900 active; bead flow cytometry, Alexa488-MEK5 binding to MEKK2 WT; actives lie on both sides; binding response (% of control), % at 10 µM; in the data active = binding response below about 16% or above about 210%; inactive = in between
MEKK2mut-MEK5: signal of MEK5 binding to mutant human MEKK2, retest | shares compounds with MEKK3 PB1 HTS | bead flow cytometry, Alexa488-MEK5 binding to MEKK2 mutant | percent response, % at 10 µM | 2% of 5,900 active | AID 1893; in the data active = percent response mostly above about 71%, no sharp cut-off; inactive = mostly below about 38%;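 also: higher means compound restores mutant binding toward wildtype level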
MEKK3-MEK5 inh: confirmation of inhibitors of MEK5 binding to human MEKK3; 1.8% of 5,900 active; binding response (% of control), % at 10 µM; shares compounds with MEKK3 PB1 HTS; bead flow cytometry, Alexa488-MEK5 binding to MEKK3; active compounds read low; AID 1894;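 active = binding response below 72% of control, or above a set upper limit, though filed actives all read lower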;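 also: 100% = DMSO only wells and 0% = binding blocked by excess unlabeled MEK5; lower values mean stronger disruption of MEK5 binding to MEKK3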
An asterisk follows results filed as active; . = not tested or not shown; ! = a repeat was not active; [ ] = another dose, or the depositor's remark.

SMILES | MEKK2 mut-MEK5 | UBC13 polyUb | MEKK2wt PB1 HTS | MEKK3 PB1 HTS | Apaf1 inhib | MEKK2wt confirm | MEKK2mut-MEK5 | MEKK3-MEK5 inh
COc1cc(NC(=O)COC(=O)CNS(=O)(=O)c2ccc(F)c(F)c2F)cc(OC)c1 | -2.0 | 6.1 | 101.0 | 101.0 | -1.1 | . | . | .
Oc1[nH]c2c(Cl)cc(Cl)cc2c1N=NC(=S)NCC1CCCO1 (stereo not given) | 14.0 | -42.8 | 81.0 | 98.0 | 2.5 | . | . | .
COc1ccccc1CN(C)C(=O)c1sccc1-c1ccccc1 | 8.0 | -9.0 | 102.0 | 100.0 | 16.6 | . | . | .
CC(C)(C)NC(=O)NC(=O)CN1CCN(Cc2ccccc2)CC1 | -14.0 | -5.1 | 69.0 | 57.0 | 5.6 | . | . | .
CC1CC1C(=O)OCC(=O)NNC(=O)c1ccc([N+](=O)[O-])cc1 (stereo not given) | . | -3.7 | . | . | -10.6 | . | . | .
O=C(Nc1cc(S(=O)(=O)Nc2ccccc2Cl)ccc1O)c1sc2cc(Cl)ccc2c1Cl | 5.0 | -6.0 | 105.0 | 105.0 | -3.2 | . | . | .
COC(=O)/C(=C/c1ccc2c(c1)c1ccccc1n2C)NC(=O)c1ccccc1 | -1.0 | 2.5 | 99.0 | 73.0*[inhibitor] | -6.3 | 105.0 | -1.0 | 105.0
O=C(N/N=C/c1ccc(OC(=O)c2ccccc2)cc1)c1cccc(O)c1 | 0.0 | -3.1 | 113.0 | 137.0* | 0.1 | 92.0 | 0.0 | 101.0
Fc1ccc(C(c2ccc(F)cc2)N2CCN(C/C=C/c3ccccc3)CC2)cc1 | 26.0*! | 25.5 | 210.0*! | 113.0 | 32.4 | 184.0 | 39.0 | 110.0
Cc1ccc2[nH]c(=O)c(CN(Cc3cccs3)C(=S)NCC3CCCO3)cc2c1 (stereo not given) | 0.0 | -1.2 | 99.0 | 138.0* | 20.1 | 104.0 | 4.0 | 107.0
C#CCOCCOCCOCCNc1nc(N2CCN(C(=O)[C@H]([C@@H](C)CC)n3cc([C@@H](N)CC(C)C)nn3)CC2)nc(N2CCN(C(=O)[C@H](Cc3cc4ccccc4[nH]3)n3cc([C@@H](N)CC(C)C)nn3)CC2)n1 | 52.0* | 40.2 | 151.0* | 108.0 | 57.7* | 252.0* | 169.0* | 116.0
CCOc1ccc(C(C(=O)NCC2CCCO2)N(C(=O)c2snc(C(N)=O)c2N)c2cccc(F)c2)cc1 (stereo not given) | 1.0 | 35.6 | 97.0 | 99.0 | 14.8 | . | . | .
c1ccc(N/N=C2\CCCc3ccccc32)nc1 | 2.0 | -10.1 | 99.0 | 101.0 | 12.5 | . | . | .
NC(=O)N1c2ccccc2C=Cc2ccccc21 | -2.0 | 2.1 | 103.0 | 94.0 | 0.5 | . | . | .
CCCC[C@@H](CNC)NC[C@H](Cc1ccc(O)cc1)NCCc1ccc(OCC)cc1 | 5.0 | 33.2 | 153.0* | 103.0 | 4.2 | 142.0 | 26.0 | 102.0
Cc1nc(COC(=O)c2ccc(CO)cc2)cs1 | -21.0 | 3.6 | 0.0*[inhibitor] | 0.0*[inhibitor] | -1.1 | 106.0 | 1.0 | 105.0
Cc1cccc(Nc2nc(NCc3ccco3)c3ccccc3n2)c1 | 14.0 | . | 145.0* | 106.0 | . | 191.0 | 57.0 | 106.0
N#CC(C#N)=C1C=CC=CN1/C(=C\c1ccco1)C(=O)c1ccc(Br)cc1 | 1.0 | . | 106.0 | 137.0* | . | 100.0 | -2.0 | 102.0
CSCCC(C(=O)OCC(=O)c1ccc(C)c(C)c1)N1C(=O)c2cc(Cl)c(Cl)cc2C1=O (stereo not given) | -15.0 | 0.6 | 2.0*[inhibitor] | 2.0*[inhibitor] | 5.6 | 90.0 | -4.0 | 97.0
Fc1ccc2[nH]c3c(NCc4ccccc4)ncnc3c2c1 | 4.0 | 18.2 | 104.0 | 101.0 | 11.8 | . | . | .
COc1ccc(-n2c(=O)c3ccccc3n(CC(=O)NC3CCCCC3)c2=O)cc1OC | -6.0 | -7.5 | 82.0 | 102.0 | -11.7 | . | . | .
Cc1cccc(N2CCN(C(=O)Cc3ccccc3[N+](=O)[O-])CC2)c1C | 1.0 | 3.8 | 102.0 | 105.0 | -1.9 | . | . | .
O=C(CSc1nnc(CNC(=O)c2cccs2)o1)Nc1cccc(Cl)c1 | 3.0 | 15.4 | 101.0 | 102.0 | -28.8 | . | . | .
COc1ccc(-c2cc(C3CCNCC3)[nH]n2)cc1 | 22.0 | 18.0 | 154.0* | 103.0 | 12.6 | 143.0 | 26.0 | 109.0
O=C(NCc1cccnc1)c1nn2cccnc2c1Cl | 0.0 | -5.2 | 97.0 | 99.0 | -1.8 | . | . | .
SMILES | MEKK2 mut-MEK5 | UBC13 polyUb | MEKK2wt PB1 HTS | MEKK3 PB1 HTS | Apaf1 inhib | MEKK2wt confirm | MEKK2mut-MEK5 | MEKK3-MEK5 inh
C/C(N)=C(/C#N)C(=O)COC(=O)c1ccncc1 | 6.0 | -9.4 | 113.0 | 135.0* | 4.1 | 104.0 | 2.0 | 104.0
CCc1ccc(Nc2nc3ccccc3c(=O)s2)cc1 | -1.0 | 26.3 | 102.0 | 99.0 | 8.2 | . | . | .
CS(=O)(=O)N(CC(=O)Nc1ccccc1C(=O)N1CCOCC1)c1ccc(Cl)cc1 | -9.0 | -13.8 | 43.0*[inhibitor] | 44.0*[inhibitor] | -9.2 | 99.0 | 1.0 | 100.0
CCN(CC)Cc1c(C(=O)N/N=C/c2cccs2)nnn1-c1nonc1N | -3.0 | -7.3 | 98.0 | 103.0 | 2.2 | . | . | .
CC(C)(C)c1ccc(/C=N/NC(=O)c2ccccn2)cc1 | 86.0* | -9.2 | . | 87.0 | -4.0 | 108.0 | 4.0 | 105.0
COC(=O)c1cccc(NC(=O)CN2CCc3ccccc3C2)c1 | 6.0 | 2.6 | 103.0 | 99.0 | 1.7 | . | . | .
CCOP(=O)(c1ccccc1)C(O)c1ccc(Br)cc1 (stereo not given) | 0.0 | -3.2 | 106.0 | 134.0* | -1.3 | 97.0 | -8.0 | 91.0
CN(C)C(=O)N1CCC(C(=O)NCc2ccccc2)CC1 | -20.0 | -5.1 | -2.0*[inhibitor] | 1.0*[inhibitor] | -4.1 | 96.0 | -5.0 | 98.0
CC(C)CCNC(=O)/C=C/c1ccc(Br)cc1 | -15.0 | 7.0 | 2.0*[inhibitor] | 2.0*[inhibitor] | 1.9 | 93.0 | -15.0 | 92.0
Fc1ccc(NC(=S)Nc2ccc(Cl)cc2)cc1 | 5.0 | 1.0 | 129.0 | 141.0* | -18.7 | 99.0 | -5.0 | 97.0
CC(=O)Nc1sc(/C(C#N)=C/c2ccc(Cl)c(Cl)c2)nc1-c1ccc(C)cc1 | 104.0* | . | 25.0* | 118.0 | . | 87.0 | -13.0 | 99.0
COc1ccc(NC(=O)C(c2cc3c(cc2[N+](=O)[O-])OCO3)N2CCN(C=O)CC2)cc1 (stereo not given) | -12.0 | -2.3 | 3.0*[inhibitor] | 2.0*[inhibitor] | 2.7 | 101.0 | 6.0 | 104.0
CC(C)(C)N(Cc1ccccc1)C(=O)COC(=O)CSc1ccc([N+](=O)[O-])cc1 | . | -2.7 | . | . | 17.5 | . | . | .
CCCCCN(C(=O)CCC(=O)OCC(=O)c1ccc(C(C)CC)cc1)c1c(N)n(CCCC)c(=O)[nH]c1=O (stereo not given) | . | -21.3 | . | . | 19.4 | . | . | .
COC(=O)c1ccc(Oc2nc(NC(C)(C)C)nc(N3CCOCC3)n2)cc1 | -2.0 | 0.7 | 95.0 | 101.0 | -10.5 | . | . | .
C#CCOCCOCCOCCNc1nc(N2CCN(C(=O)Cn3cc(CCCN=C(N)N)nn3)CC2)nc(N2CCN(C(=O)[C@H]([C@@H](C)CC)n3cc(CCCN=C(N)N)nn3)CC2)n1 | -2.0 | . | 106.0 | 98.0 | . | . | . | .
CC(C)N(Cc1cn[nH]c1-c1ccc(-c2ccccc2)cc1)Cc1nccn1C | 5.0 | 19.6 | 117.0 | 105.0 | 21.4 | . | . | .
O=C(NC1CCN(Cc2ccccc2)CC1)C1CCN(c2nnc(-n3cccc3)s2)CC1 | 50.0* | 36.3 | 203.0* | 112.0 | 10.4 | 183.0 | 65.0 | 111.0
